Key:
[1] = Stability in pH 1.2 buffer at 37 degC after 72 hrs; type: physicochemical; settings: pH 1.2, 72 h
In short: (§1)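 Compound at 0.1 mM final in buffer (pH 1.2, 5.2, 7.4, 8.1, 9.0 or 11.5) at 37 °C up to 72 h; aliquots frozen at -80 °C, analysed by reverse-phase HPLC (TEAB/acetonitrile gradient, 260 nm); "stable" = less than 5% decomposition after 72 h.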

[2] = Stability in pH 7.4 buffer at 37 degC after 72 hrs; type: physicochemical; settings: pH 7.4, 72 h; in short: as §1
[3] = Stability in pH 11.5 buffer at 37 degC after 72 hrs; type: physicochemical; settings: pH 11.5, 72 h; in short: as §1
[4] = Stability in RPMI-1640 medium; type: ADME
In short: (§2)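 Compound diluted to 0.1 mM final in RPMI 1640 or culture medium (RPMI 1640 + 10% heat-inactivated FCS), incubated 37 °C; aliquots frozen at -80 °C and analysed by on-line cleaning HPLC (C18, TEAB/acetonitrile gradient, 260 nm); half-lives calculated.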

[5] = Stability in CEM-SS cell extracts; type: physicochemical, cell-based; settings: human
In short: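 CEM-SS cells were washed in PBS, resuspended at 30 × 10^6 cells/mL in 10 mM Tris-HCl, 140 mM KCl (pH 7.4), sonicated and cleared at 10 000g. The supernatant (soluble protein 3 mg/mL) was spiked to a final 0.1 mM compound and incubated at 37 °C. Samples were drawn over time, frozen at -80 °C, and analysed by on-line cleaning reverse-phase HPLC (TEAB gradient, 260 nm). Half-life was calculated.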

[6] = Stability in pH 9.0 buffer at 37 degC after 72 hrs; type: physicochemical; settings: pH 9, 72 h; in short: as §1
[7] = Stability in pH 8.1 buffer at 37 degC after 72 hrs; type: physicochemical; settings: pH 8.1, 72 h; in short: as §1
[8] = Stability in pH 5.2 buffer at 37 degC after 72 hrs; type: physicochemical; settings: pH 5.2, 72 h; in short: as §1
[9] = system: Human immunodeficiency virus 1; experiment: Antiviral activity against HIV1 in MAGI-CCR5 cells; type: functional, organism-based; settings: Human immunodeficiency virus 1, MAGI-CCR5
[10] = Cytotoxicity against MAGI-CCR5 cells; type: cell-based; settings: human
In short: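 MAGI-CCR5 cells (10^4 cells/well) were exposed to 0-400 µM compound, 4 h before mock/HIV-1 spinoculation and then throughout a 2-day culture. CC50 is the concentration inhibiting cell proliferation by 50%.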

[11] = Stability in culture medium (RPMI+FBS); type: physicochemical; settings: bovine; in short: as §2
[12] = system: Mammalian orthoreovirus 1; experiment: Antiviral activity against reovirus 1 in Vero cells; type: functional, organism-based; settings: Mammalian orthoreovirus 1, Vero
[13] = system: Vesicular stomatitis virus; experiment: Antiviral activity against vesicular somatitis virus in HEL cells; type: functional, organism-based
[14] = system: Respiratory syncytial virus; experiment: Antiviral activity against RSV in HeLa cells; type: functional, organism-based; settings: human respiratory syncytial virus
[15] = Cytotoxicity against Vero cells; type: cell-based; settings: chlorocebus sabaeus
Human alphaherpesvirus 2 = experiment: Antiviral activity against HSV2 in HEL cells; type: functional, organism-based; settings: Human alphaherpesvirus 2, HEL
Coxsackievirus B4 = experiment: Antiviral activity against Coxsackie B4 virus in HeLa cells; type: functional, organism-based; settings: Enterovirus B
[16] = Cytotoxicity against HeLa cells; type: cell-based; settings: human
Punta Toro virus = experiment: Antiviral activity against Punta Toro virus in Vero cells; type: functional, organism-based
[17] = Cytotoxicity against HEL cells; type: cell-based; settings: human
Sindbis virus = experiment: Antiviral activity against Sindbis virus in Vero cells; type: functional, organism-based
Human alphaherpesvirus 1 [18] = experiment: (§3) Antiviral activity against HSV1 KOS in HEL cells; type: functional, organism-based; settings: Human alphaherpesvirus 1, KOS
Vaccinia virus = experiment: Antiviral activity against vaccinia virus in HEL cells; type: functional, organism-based; settings: Orthopoxvirus vaccinia
Human respirovirus 3 = experiment: Antiviral activity against para influenza 3 virus in Vero cells; type: functional, organism-based; settings: Human respirovirus 3, Vero
Human alphaherpesvirus 1 [19] = experiment: as §3; type: functional, organism-based; settings: Human alphaherpesvirus 1, KOS; remark: listed apart in the source
[20] = Cytotoxicity against Huh5-2 cells; type: cell-based, Huh-5-2; settings: human
In short: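 Parallel Huh-5-2 cultures (7000 cells/well) given five 5-fold compound dilutions from 100 µM without G418; proliferation measured 3 days after addition by MTS bioreduction to formazan, read in a plate reader.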

Hepatitis C virus = experiment: Antiviral activity against HCV in Huh5-2 cells by subgenomic replicon assay; type: functional, organism-based, Hepacivirus hominis; settings: Huh-5-2
In short: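 Huh-5-2 cells bearing HCV genotype 1b subgenomic replicon I389luc-ubi-neo/NS3-3'/5.1, seeded 7000 cells/well, adhered 24 h, then five 5-fold dilutions from 100 µM in medium lacking G418 for 72 h at 37 °C, 5% CO2. Interferon alfa 2a (500 IU) positive control. Firefly luciferase read as % of untreated cultures; EC50 calculated.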

SMILES: C[C@H](Cn1cnc2c(N)ncnc21)OCP(=O)(O)O [TENOFOVIR ANHYDROUS]
- Stability [1]: Stable
- Stability [2]: Stable
- Stability [3]: Stable
- half-life [4]: > 72 h
- half-life [5]: > 72 h
- Stability [6]: Stable
- Stability [7]: Stable
- Stability [8]: Stable
- EC50 [9]: 0.35 µM
- CC50 [10]: > 400 µM
- half-life [11]: > 72 h

SMILES: O=c1[nH]c(=O)n([C@H]2C[C@H](O)[C@@H](CO)O2)cc1/C=C/Br [BRIVUDINE]
- EC50 [12]: > 500 µM
- EC50 [13]: > 500 µM
- EC50 [14]: > 500 µM
- CC50 [15]: > 500 µM
- EC50 (Human alphaherpesvirus 2): 300 µM
- EC50 (Coxsackievirus B4): > 500 µM
- CC50 [16]: > 500 µM
- EC50 (Punta Toro virus): > 500 µM
- CC50 [17]: > 500 µM
- EC50 (Sindbis virus): > 500 µM
- EC50 (Human alphaherpesvirus 1 [18]): 0.096 µM
- EC50 (Vaccinia virus): 2.4 µM
- EC50 (Human respirovirus 3): > 500 µM
- EC50 (Human alphaherpesvirus 1 [19]): 300 µM

SMILES: Cc1cn([C@H]2C[C@H](N=[N+]=[N-])[C@@H](CO)O2)c(=O)[nH]c1=O [ZIDOVUDINE]
- EC50 [9]: 0.025 µM
- CC50 [10]: > 400 µM

SMILES: BP(=O)(O)COCCn1cnc2c(N)ncnc21
- EC50 [12]: > 200 µM
- Stability [1]: Stable
- Stability [2]: Stable
- Stability [3]: Stable
- half-life [4]: > 72 h
- half-life [5]: 48 h
- CC50 [20]: > 200 µM
- EC50 [14]: > 200 µM
- Stability [6]: Stable
- CC50 [15]: > 200 µM
- EC50 (Human alphaherpesvirus 2): > 200 µM
- EC50 (Coxsackievirus B4): > 200 µM
- CC50 [16]: > 200 µM
- Stability [7]: Stable
- EC50 (Hepatitis C virus): > 33 µM
- EC50 (Punta Toro virus): > 200 µM
- CC50 [17]: > 200 µM
- Stability [8]: Stable
- EC50 (Sindbis virus): > 200 µM
- EC50 [9]: > 400 µM
- EC50 (Human alphaherpesvirus 1 [18]): > 200 µM
- CC50 [10]: > 400 µM
- half-life [11]: 5.3 h
- EC50 (Human alphaherpesvirus 1 [19]): > 200 µM

SMILES: Nc1ncnc2c1ncn2CCOCP(=O)(O)O [ADEFOVIR]
- Stability [1]: Stable
- Stability [2]: Stable
- Stability [3]: Stable
- half-life [4]: > 72 h
- half-life [5]: > 72 h
- Stability [6]: Stable
- Stability [7]: Stable
- Stability [8]: Stable
- EC50 [9]: 5.04 µM
- CC50 [10]: > 400 µM
- half-life [11]: > 72 h

SMILES: Cc1cn([C@H]2C=C[C@@H](CO)O2)c(=O)[nH]c1=O [STAVUDINE]
- EC50 [9]: 0.062 µM
- CC50 [10]: > 400 µM

SMILES: Nc1ncnc2c1ncn2C[C@H](O)CO [(S)-DHPA]
- EC50 [12]: > 500 µM
- EC50 [14]: > 500 µM
- CC50 [15]: > 500 µM
- EC50 (Coxsackievirus B4): > 500 µM
- CC50 [16]: > 500 µM
- EC50 (Punta Toro virus): > 500 µM
- EC50 (Sindbis virus): > 500 µM
- EC50 (Human respirovirus 3): > 500 µM

SMILES: Nc1nc2c(ncn2COCCO)c(=O)[nH]1 [ACYCLOVIR]
- EC50 [13]: > 500 µM
- EC50 (Human alphaherpesvirus 2): 0.48 µM
- CC50 [17]: > 500 µM
- EC50 (Human alphaherpesvirus 1 [18]): 0.48 µM
- EC50 (Vaccinia virus): 300 µM
- EC50 (Human alphaherpesvirus 1 [19]): 12 µM

SMILES: BP(=O)(O)CO[C@H](C)Cn1cnc2c(N)ncnc21
- EC50 [12]: > 200 µM
- Stability [1]: Stable
- Stability [2]: Stable
- Stability [3]: Stable
- half-life [4]: > 72 h
- half-life [5]: 24 h
- CC50 [20]: > 200 µM
- EC50 [14]: > 200 µM
- Stability [6]: Stable
- CC50 [15]: > 200 µM
- EC50 (Human alphaherpesvirus 2): > 200 µM
- EC50 (Coxsackievirus B4): > 200 µM
- CC50 [16]: > 200 µM
- Stability [7]: Stable
- EC50 (Hepatitis C virus): > 33 µM
- EC50 (Punta Toro virus): > 200 µM
- CC50 [17]: > 200 µM
- Stability [8]: Stable
- EC50 (Sindbis virus): > 200 µM
- EC50 [9]: > 400 µM
- EC50 (Human alphaherpesvirus 1 [18]): > 200 µM
- CC50 [10]: > 400 µM
- half-life [11]: 1.3 h
- EC50 (Human alphaherpesvirus 1 [19]): 120 µM

SMILES: Nc1ncnc2c1ncn2CCOC[PH](=O)O
- EC50 [12]: > 200 µM
- Stability [1]: Stable
- Stability [2]: Stable
- Stability [3]: Stable
- half-life [4]: > 72 h
- EC50 [13]: > 200 µM
- half-life [5]: > 72 h
- CC50 [20]: > 200 µM
- EC50 [14]: > 200 µM
- Stability [6]: Stable
- CC50 [15]: > 200 µM
- EC50 (Human alphaherpesvirus 2): 120 µM
- EC50 (Coxsackievirus B4): > 200 µM
- CC50 [16]: > 200 µM
- Stability [7]: Stable
- EC50 (Hepatitis C virus): > 33 µM
- EC50 (Punta Toro virus): > 200 µM
- CC50 [17]: > 200 µM
- Stability [8]: Stable
- EC50 (Sindbis virus): > 200 µM
- EC50 [9]: > 400 µM
- EC50 (Human alphaherpesvirus 1 [18]): > 200 µM
- CC50 [10]: > 400 µM
- EC50 (Vaccinia virus): > 200 µM
- EC50 (Human respirovirus 3): > 200 µM
- half-life [11]: > 72 h
- EC50 (Human alphaherpesvirus 1 [19]): 120 µM

SMILES: NC(=O)c1ncn([C@@H]2O[C@H](CO)[C@@H](O)[C@H]2O)n1 [RIBAVIRIN]
- EC50 [12]: 100 µM
- EC50 [13]: > 500 µM
- EC50 [14]: 12 µM
- CC50 [15]: > 500 µM
- EC50 (Human alphaherpesvirus 2): > 500 µM
- EC50 (Coxsackievirus B4): > 500 µM
- CC50 [16]: > 500 µM
- EC50 (Punta Toro virus): 100 µM
- CC50 [17]: > 500 µM
- EC50 (Sindbis virus): > 500 µM
- EC50 (Human alphaherpesvirus 1 [18]): 300 µM
- EC50 (Vaccinia virus): 100 µM
- EC50 (Human respirovirus 3): 300 µM
- EC50 (Human alphaherpesvirus 1 [19]): > 500 µM

SMILES: Nc1nc2c(ncn2COC(CO)CO)c(=O)[nH]1 [GANCICLOVIR]
- EC50 [13]: > 100 µM
- EC50 (Human alphaherpesvirus 2): 0.032 µM
- CC50 [17]: > 100 µM
- EC50 (Human alphaherpesvirus 1 [18]): 0.019 µM
- EC50 (Vaccinia virus): > 100 µM
- EC50 (Human alphaherpesvirus 1 [19]): 0.48 µM

SMILES: C[C@H](Cn1cnc2c(N)ncnc21)OC[PH](=O)O
- EC50 [12]: > 200 µM
- Stability [1]: Stable
- Stability [2]: Stable
- Stability [3]: Stable
- half-life [4]: > 72 h
- EC50 [13]: > 200 µM
- CC50 [20]: > 200 µM
- EC50 [14]: > 200 µM
- Stability [6]: Stable
- CC50 [15]: > 200 µM
- EC50 (Human alphaherpesvirus 2): > 200 µM
- EC50 (Coxsackievirus B4): > 200 µM
- CC50 [16]: > 200 µM
- Stability [7]: Stable
- EC50 (Hepatitis C virus): > 33 µM
- EC50 (Punta Toro virus): > 200 µM
- CC50 [17]: > 200 µM
- Stability [8]: Stable
- EC50 (Sindbis virus): > 200 µM
- EC50 [9]: > 400 µM
- EC50 (Human alphaherpesvirus 1 [18]): > 200 µM
- CC50 [10]: > 400 µM
- EC50 (Vaccinia virus): > 200 µM
- EC50 (Human respirovirus 3): > 200 µM
- half-life [11]: > 72 h
- EC50 (Human alphaherpesvirus 1 [19]): > 200 µM
